Results reported in publication PMC3237191 (FEBS letters, 2011).

Assays:
DGKε (DGKε-His6) [1] = target: T1, DGKε (DGKε-His6) (Homo sapiens, UniProt P52429); test: Triton X-100/DOPC mixed micelle assay with [γ-32P]-ATP, nonlinear regression; format: biochemical; details: competitive; substrate 18:0/20:4-DAG; 0.1 mM ATP; 15 mM Triton X-100; lysate
T1 sequence (P52429 1-567): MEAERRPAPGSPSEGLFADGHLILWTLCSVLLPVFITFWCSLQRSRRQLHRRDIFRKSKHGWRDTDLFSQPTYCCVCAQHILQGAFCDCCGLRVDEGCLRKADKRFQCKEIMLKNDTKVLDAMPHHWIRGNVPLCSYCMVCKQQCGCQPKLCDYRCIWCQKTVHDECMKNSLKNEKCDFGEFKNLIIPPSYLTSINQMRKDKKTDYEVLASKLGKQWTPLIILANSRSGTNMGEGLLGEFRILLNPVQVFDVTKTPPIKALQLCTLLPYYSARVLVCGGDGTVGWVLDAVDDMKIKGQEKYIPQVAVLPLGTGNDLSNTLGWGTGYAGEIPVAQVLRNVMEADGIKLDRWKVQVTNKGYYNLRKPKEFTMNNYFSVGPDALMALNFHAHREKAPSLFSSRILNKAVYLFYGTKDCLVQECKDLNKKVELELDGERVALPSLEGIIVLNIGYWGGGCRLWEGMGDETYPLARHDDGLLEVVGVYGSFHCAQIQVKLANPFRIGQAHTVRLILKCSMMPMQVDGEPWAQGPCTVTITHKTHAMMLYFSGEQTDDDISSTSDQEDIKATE
In short: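 DGKε-His6 was taken from the high-speed supernatant of NP-40-lysed, sonicated Sf21 cells infected with baculovirus. It phosphorylated 18:0/20:4-DAG or 20:4/20:4-DAG in Triton X-100/DOPC mixed micelles with [γ-32P]-ATP, with a phosphatidic acid species added as inhibitor. PA stock levels were set from measured phosphate content. Ki was fitted by nonlinear regression to a competitive inhibition model.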

DGKε (DGKε-His6) [2] = target: T1, DGKε (DGKε-His6); test: Triton X-100/DOPC mixed micelle assay with [γ-32P]-ATP; format: biochemical; details: 0.1 mM ATP; 15 mM Triton X-100; 22.5 mol% DOPC; lysate
In short: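 Enzyme is the 100,000 g supernatant (30 min, 4 °C) of baculovirus-infected Sf21 cells expressing human DGKε-His6. Cells were lysed 10 min on ice in 1% NP-40, 20 mM Tris-HCl pH 7.5, 150 mM NaCl, 1 mM EDTA, phosphatase and protease inhibitors, then sonicated 5 min. DAG substrate was dried with DOPC into lipid films for the micelles, and DAG level was varied. Run in triplicate. Vmax and Km come from nonlinear regression of v0 versus [S] and from Hanes plots.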

Compound | Ki, mol% (DGKε (DGKε-His6) [1]) | Km (mol%) (DGKε (DGKε-His6) [2])
CCCCC/C=C\C/C=C\C/C=C\C/C=C\CCCC(=O)OC[C@H](COP(=O)(O)O)OC(=O)CCC/C=C\C/C=C\C/C=C\C/C=C\CCCCC [20:4/20:4-PA] | 4.4 ± 1.0 mol% | –
CCCCC/C=C\C/C=C\CCCCCCCC(=O)OC[C@H](CO)OC(=O)CCCCCCC/C=C\C/C=C\CCCCC [18:2/18:2-DAG] | – | 3.5 ± 0.4 mol%
CCCCC/C=C\C/C=C\C/C=C\C/C=C\CCCC(=O)OC[C@H](CO)OC(=O)CCC/C=C\C/C=C\C/C=C\C/C=C\CCCCC [20:4/20:4-DAG, 1,2-diarachidonoyl-DAG] | – | 2.0 ± 0.7 mol%
CCCCC/C=C\C/C=C\C/C=C\C/C=C\CCCC(=O)O[C@@H](CO)COC(=O)CCCCCCCCCCCCCCCCC [18:0/20:4-DAG, 1-stearoyl-2-arachidonoyl-DAG] | – | 2.0 ± 0.7 mol%
